Compound activity (PubChem)
Tn7 DDE FP – inhibitors of Tn7 peptide binding to human fibrin DD(E) | FP displacement of FITC-Tn7 peptide from fibrin DD(E); 0% = median of compound wells per plate | AID 720508 | inhibition, % at 8.3 µM | 370,000 tested, 0.13% active;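 active means inhibition above the mean of compounds falling within the control limits plus 3 SD of them, cut at about 14% in these data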;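 further: 0% = plate median of compound wells and 100% = 10 µM Aha-Tn7 peptide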
Target sequence (P02675 whole entry, looked up): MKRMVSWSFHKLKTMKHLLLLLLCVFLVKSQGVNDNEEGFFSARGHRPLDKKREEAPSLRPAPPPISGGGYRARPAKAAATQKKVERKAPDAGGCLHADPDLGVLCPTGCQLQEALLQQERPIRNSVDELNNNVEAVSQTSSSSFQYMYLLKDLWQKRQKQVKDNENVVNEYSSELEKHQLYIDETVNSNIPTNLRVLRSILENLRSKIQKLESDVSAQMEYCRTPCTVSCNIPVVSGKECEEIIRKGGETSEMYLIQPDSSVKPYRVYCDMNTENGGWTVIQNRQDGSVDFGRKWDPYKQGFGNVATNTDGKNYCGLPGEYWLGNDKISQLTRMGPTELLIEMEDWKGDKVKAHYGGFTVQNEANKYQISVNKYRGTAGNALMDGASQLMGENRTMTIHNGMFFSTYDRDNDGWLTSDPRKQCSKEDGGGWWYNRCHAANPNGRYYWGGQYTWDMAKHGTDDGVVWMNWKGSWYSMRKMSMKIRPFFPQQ
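system = human fibrin DD(E) protein | quantity = DD(E) 2 µM final | medium = Tris/NaCl/CaCl2 buffer, pH 7.8 | also added = labelled Tn7 tracer, 0.1 µM | compound dosing = single point at 8.3 µM | timing = compound with protein 10 min, then 3 h after probe, room temperature | signal = FP measurement | benchmarks = Aha-Tn7 high control | repeats = one replicate per compound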
Arrestin-AP2 inh – blocks beta-arrestin peptide binding to AP2 adaptin; FITC-arrestin peptide / GST-AP2 beads, flow cytometry; AP2 beta2 appendage carries R879A mutation; inhibition, % at 10 µM; 340,000 tested, 0.31% active;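 active means inhibition above a set limit, near 3 SD of compounds lacking own fluorescence, cut at about 54% in these data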;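 further: plate controls were DMSO wells for no effect and 5 µM unlabelled arrestin peptide for full effect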
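System: GST-AP2 R879A bound to glutathione beads, E. coli-expressed. Also added: 50 nM FITC-arrestin peptide. Schedule: compound with beads 12 min RT, then probe 1 h RT. Signal: bead flow cytometry, FITC channel. Read-out basis: percent response.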
CAL PDZ FP-1 – CAL PDZ (human) peptide binding inhibition | Q9HD26 | purified CAL PDZ, TMR-peptide fluorescence polarization, 1 h | inhibition, % at 24.9 µM | 300,000 tested, 0.92% active | AID 602252;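 active means mean inhibition of at least 30% with at least half of replicates also reaching 30%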;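 further: 0% = DMSO neutral control and 100% = excess unlabeled competitor peptide PRC23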
CAL PDZ FP-2 – blocks peptide binding to human CAL PDZ domain; Q9HD26; purified CAL PDZ, TMR-peptide fluorescence polarization, 1 h; inhibition, % at 20 µM; 330,000 tested, 0.02% active;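 active means highest replicate inhibition of at least 40%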;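 further: plate controls were DMSO neutral control wells for no effect and unlabeled competitor peptide control wells for full effect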
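material = purified tagged CAL PDZ domain construct (CerCALP) | compound dosing = 20 µM, one dose | times = 1 h at RT | measured by = fluorescence polarization from S- and P-plane intensities, G-factor corrected | read-out = inhibition from polarization loss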
Tn6 DDE FP – disrupts Tn6 cyclic peptide binding to fibrin D-Dimer-E complex. P02675. Fibrin DD(E) TRITC-Tn6 fluorescence polarization displacement. inhibition, % at 8.3 µM. 370,000 tested, 0.21% active. AID 720509;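 active means inhibition above a per-campaign cutoff: mean of compounds within control limits plus 3 SD, cut at about 15% in these data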;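 further: 0% = median of all compound wells on the plate and 100% = blocking peptide control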
* marks the source's active call; other numbers are inactive results; x = not tested or not shown. An excerpt weighted towards active compounds, which were near 1.4% of everything screened.

SMILES	Tn7 DDE FP	Arrestin-AP2 inh	CAL PDZ FP-1	CAL PDZ FP-2	Tn6 DDE FP
Cc1noc(C)c1S(=O)(=O)N(CC(=O)NCc1ccc(F)cc1)c1ccc(C(C)C)cc1	2	23	44*	-3	-2
CC(C)NC(=O)C1CCN(C2CCN(Cc3nc(C(C)C)cs3)CC2)CC1	6	-10	x	-2	9
Nc1ccc2c3c(cccc13)C(=O)N(c1ccccc1)C2=O	-3	3	-1	0	11
O=C(Nc1ccc(F)cc1F)c1ccc(S(=O)(=O)NCc2ccco2)cc1	1	-3	48*	-1	-1
NC(=O)CC(NC(=O)Cc1cccc2ccccc12)c1ccc(NCc2ccccn2)c([N+](=O)[O-])c1 (stereo not given)	-11	1	32*	0	-4
O=C1c2cccc3c([N+](=O)[O-])ccc(c23)C(=O)N1Cc1cccnc1	2	9	37*	1	-1
C[C@@H]1OC(C2CCCCC2)N(C)[C@H]2C[C@H]3c4[nH]c5c(-c6ccc7c(c6)OCO7)cccc5c4CCN3C[C@@H]12 (stereo not given in full)	-2	x	x	x	-5
COc1ccccc1-c1cccc2c3c([nH]c12)[C@@H]1C[C@H]2[C@@H](C(=O)N1CC3)[C@H](C)ON2C	9	x	x	x	3
CC(C)CN1CCC(Oc2cccc(C(=O)NCCc3ccccc3)c2)CC1	-7	-16	29	-3	-4
CSc1nnc(Cc2ccc3c(c2)OCO3)o1	3	-2	-1	0	1
COc1ccccc1N1CC(C)(C)C(=O)N(C(=O)c2c(F)cccc2Cl)C1=S	4	-12	81*	-1	9
O=C(O)CCCC(=O)Nc1c(F)c(F)c(F)c(F)c1F	-2	-9	1	x	-2
O=C(COc1ccc(Cl)cc1)Nc1nnc(-c2ccco2)o1	-2	-6	46*	-1	-5
COC(=O)c1ccccc1SCC(=O)Nc1ccc(N2CCOCC2)cc1	-2	-4	64*	-2	-9
COC(=O)[C@]12C[C@H](CC(=O)NCc3cccc(C(F)(F)F)c3)C(=O)N(Cc3ccc(Cl)cc3Cl)C1=C[C@H](C(C)(C)C)O[C@@H]2C	8	x	x	x	2
COc1cccc(C(=O)NC2CC3CCC(C2)N3Cc2ccccc2)c1 (stereo not given)	-1	-1	39*	-1	5
CN1CCN(c2ccc(Cl)cc2NC(=O)C2COc3ccccc3O2)CC1 (stereo not given)	1	5	71*	-3	-3
N#CC1C(=O)NC(=O)C(C#N)C12CCCCC2 (stereo not given)	-7	x	x	x	2
COC(=O)c1cccc(Cn2ccc3ccc(-c4ccc5ccn(C(=O)c6ccccc6)c5c4)cc32)c1	3	x	x	x	12
O=C(NC(Cc1ccccc1)C(=O)O)/C(=C\c1ccc(F)cc1)NC(=O)c1ccco1 (stereo not given)	4	25	-8	1	-2
CCn1nnc(NC(=O)Cc2ccc(Cl)cc2)n1	-13	3	102*	-1	4
Cc1c(C(=O)Oc2cccc3cccnc23)oc2ccccc12	5	-11	39*	0	3
CCCCn1c(N)c(N(CC)C(=O)c2ccccc2F)c(=O)[nH]c1=O	-5	-2	33*	0	6
Cc1cccnc1NC(=O)CSc1nnc(CNC(=O)c2cccc([N+](=O)[O-])c2)n1C	5	15	42*	-2	3
Nc1cccc(/C=C/c2ccncc2)c1	-1	-12	74*	-2	-3
SMILES	Tn7 DDE FP	Arrestin-AP2 inh	CAL PDZ FP-1	CAL PDZ FP-2	Tn6 DDE FP
CC(Oc1ccccc1)C(=O)Nc1cccc(NC(=O)c2ccco2)c1 (stereo not given)	9	2	118*	x	-5
O=C(Nc1ccc(CN2CCOCC2)cc1)c1ccc(-c2cccc(Cl)c2)o1	-2	1	89*	-3	-4
CN(C)S(=O)(=O)c1ccc(Cl)c(C(=O)Nc2nc3ccccc3[nH]2)c1	-9	52	-1	0	2
Cc1cc2ccccc2n1CCNCc1c(C(=O)N2CCOCC2)nc2ccccn12	2	-4	82*	0	-1
CCN1C(=O)/C(=C/C=C2/Sc3ccc4ccccc4c3N2CCO)SC1=S	-8	4	x	-2	-1
Cc1c(N(C)S(=O)(=O)c2ccc(Cl)c(C(=O)NCC(C)(C)N3CCOCC3)c2)c(=O)n(-c2ccccc2)n1C	3	-4	35*	-1	0
N#Cc1sc2nc(-c3cccs3)cc(-c3ccccc3)c2c1N	-3	3	-4	-1	4
CC1=CC(C)C(CN(CCC[N+](C)(C)C)C(=O)Nc2ccccc2)C(C)C1 (stereo not given)	9	5	42*	0	1
COc1ccc(OCC(=O)Nc2ccccc2C(=O)N2CCOCC2)cc1	0	-4	51*	19	4
COc1ccc(CC2C(=O)OC(C)(C)OC2=O)cc1	-5	6	0	-1	-9
CCCn1nnnc1NCc1c(Cl)cccc1Cl	-3	-1	-2	0	-2
O=C(CN1CCN(Cc2ccccc2)CC1)N/N=C\c1c2ccccc2cc2ccccc12	-3	x	x	x	-1
COc1ccc(CCNC/C=C/c2ccccc2)cc1	-10	-11	51*	-1	0
c1cc2ccc3ccc(-n4cnnn4)c4ccc(c1)c2c34	1	-6	119*	x	2
COc1cc(OC)cc(C(=O)N[C@H](C(=O)Nc2ccccc2N2CCOCC2)C(C)C)c1	1	-1	39*	0	1
Cc1ccc(SCC(=O)Nc2ccccc2N2CCOCC2)cc1	-1	-5	48*	0	-4
CN(Cc1ccc2c(c1)CCCN2C)C(=O)[C@@H](Cc1ccccc1)NC(=O)[C@H]1O[C@@H](n2ccc(=O)[nH]c2=O)[C@H](O)[C@@H]1O	-2	x	x	x	1
O=C(CSc1nc2ccc(Nc3nc(N4CCOCC4)nc(N4CCOCC4)n3)cc2s1)Nc1ccccc1Cl	-3	33	-6	-3	6
CCc1ccc(NC(=O)Nc2ccsc2C(=O)OC)cc1	-1	-1	-3	-4	4
CC(C)[C@H](NC(=O)c1ccccc1)C(=O)N1CCC[C@H]1C(=O)NCc1ccccc1	-4	x	x	x	3
Cc1[nH]c2ccccc2c1C(c1ccccn1)N1CCCC1 (stereo not given)	4	36	0	-1	-3
O=C(O)CCCC(=O)Nc1ccc(N2CCCC2)cc1	-9	10	93*	x	5
CCOC(=O)C1=C(Cc2ccc(OC)cc2)C(=O)c2ccccc2C1=O	x	55*	-2	0	x
COc1ccc(CCNC(=O)CCn2c(=O)[nH]c3cc(OC)c(OC)cc3c2=O)cc1OC	8	-5	40*	-1	0
Cc1ccc(CSc2nnc(-c3ccncc3)n2C)cc1	2	2	-2	-4	0
C=CCOC(=O)C1=C(C)NC(C)=C(C(=O)OCC=C)C1c1ccc(C)o1	-1	21	-6	0	15
CC(/C=N/NC(=O)CSc1nnc(SCc2ccc(C)cc2)s1)=C\c1ccco1	4	x	x	x	-2
O=C(CSc1nc2cccnc2n1Cc1ccccc1)NCc1ccco1	-14	-2	65*	x	2
CCCc1c(Cc2cccc(F)c2)ncn1CCc1ccccc1OC	0	x	x	x	3
